Measured values from ChEMBL document CHEMBL3228001, “Rigid congeners of dopamine based on octahydrobenzo[f]quinoline: peripheral and central effects” (1979).
Where a name gives a salt, the structure may show the parent alone. Activity calls are given as the source filed them.

Legend:
Canis familiaris [1] = test: Emetic activity in sc dosed dogs assessed as frequency of vomiting for 1 hr relative to apomorphine; format: functional, Canis lupus familiaris
Rattus norvegicus [2] = test: Dopaminergic activity in Sprague-Dawley rat assessed as hyperactivity up to 6.25 to 50 ug administered into nucleus accumbens; format: functional, organism-based
Outline: (§1)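 Male Sprague-Dawley rats (250 ± 26 g) had guide cannulae implanted for bilateral injection into caudate-putamen and nucleus accumbens, and were used 10–14 days later. Nialamide 100 mg/kg ip was given 2 h before. Drug in N2-bubbled water (minimal DMF if needed), 1–2 µL over 60 s. Hyperactivity was read as photocell counts/5 min, stereotypy was scored, and cannula sites were checked histologically.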

Rattus norvegicus [3] = test: Dopaminergic activity in Sprague-Dawley rat assessed as stereotyped behavior characterized by sniffing and biting at up to 10 mg/kg, sc; format: functional, organism-based; parameters: dose 10 mg/kg
Outline: (§2)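 Male Sprague-Dawley rats, groups of 10, were dosed sc in distilled water with 0.1% sodium metabisulfite, with solvent controls. Stereotyped sniffing and biting were scored as for intracerebral tests at 21 ± 2 °C between 08:00 and 18:00 h. Dose range runs from the threshold dose to the dose giving maximal response, in mg/kg sc.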

Rattus norvegicus [4] = test: Dopaminergic activity in Sprague-Dawley rat assessed as stereotyped behavior characterized by continous sniffing up to 12.5 to 50 ug administered into nucleus accumbens; format: functional, organism-based; outline: as §1
Rattus norvegicus [5] = test: Dopaminergic activity in Sprague-Dawley rat assessed as stereotypic behavior administered into caudate-putamen measured up to 25 ug from 5 to 15 mins to persisted up to 3 hrs; format: functional, organism-based; outline: as §1
Mus musculus [6] = test: Dopaminergic activity in albino mouse assessed as stereotyped behavior characterized by sniffing and biting at up to 10 mg/kg, sc; format: functional, organism-based; parameters: dose 10 mg/kg
Outline: (§3)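 Male albino mice (20–25 g, N = 10) were dosed sc in water containing 0.1% sodium metabisulfite and scored for stereotyped sniffing and biting. Dose range runs from the threshold dose to the dose giving maximal response, in mg/kg sc.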

Rattus norvegicus [7] = test: Dopaminergic activity in Sprague-Dawley rat assessed as hyperactivity behavior administered into nucleus caudate-putamen measured up to 25 ug from 30 to 45 mins to persisted up to 3 hrs; format: functional, organism-based; outline: as §1
Rattus norvegicus [8] = test: Dopaminergic activity in Sprague-Dawley rat assessed as hyperactivity up to 25 ug administered into caudate-putamen; format: functional, organism-based; outline: as §1
Mus musculus [9] = test: Dopaminergic activity in albino mouse assessed as induction of climbing behavior up to 10 mg/kg, sc; format: functional, organism-based; parameters: dose 10 mg/kg
Outline: (§4)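 Male albino mice (20–25 g, N = 10) were dosed sc in water with 0.1% sodium metabisulfite and placed in wire-mesh-lined cages. A mouse counted as climbing when holding the wire with all four paws. Measures: climbing index (% time climbing in the 30 min after the first climb) and maximum single-climb time. Doses run from threshold to maximal response.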

Mus musculus [10] = test: Dopaminergic activity in albino mouse assessed as induction of ipsilateral circling behavior up to 10 mg/kg, sc; format: functional, organism-based; parameters: dose 10 mg/kg
Outline: (§5)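 Male albino mice (30–35 g) received a unilateral caudate-putamen electrolesion (1.5 mA, 15 s) and 14 days of recovery. Only mice circling ≥7 ipsilateral revolutions/2 min after apomorphine HCl 1.0 mg/kg sc were kept, with a further 7 days of recovery. After sc dosing, complete revolutions in one direction were counted manually. Lesion sites were verified afterwards.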

[11] = Induction of pecking activity in pigeons assessed as counts for 1 hr; format: functional; settings: Columbidae
Outline: (§6)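 Pigeons were dosed im, with doses spaced at 0.3 log intervals, and pecks were counted over 1 h. Pecking after 1.63 µmol apomorphine hydrochloride was taken as the 100% response.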

Canis familiaris [12] = test: Emetic activity in sc dosed dogs assessed as frequency of vomiting for 1 hr; format: functional; settings: Canis lupus familiaris
Outline: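 At least five dogs per compound were dosed sc, with doses spaced at 0.3 log intervals. Vomiting frequency was recorded over 1 h.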

Mus musculus [13] = test: Dopaminergic activity in sc dosed albino mouse assessed as induction of ipsilateral circling behavior; format: functional, organism-based; outline: as §5
Felis catus = test: Inhibition of electrical-stimulation of postganglionic cardioaccelerator nerve in iv dosed cat; format: functional; settings: read-out: ID50 (the source's name)
Outline: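 Cats were anaesthetised with sodium pentobarbital 30 mg/kg and ventilated. The right postganglionic cardioaccelerator nerves were stimulated with bipolar electrodes (2 Hz, 5 ms pulses, supramaximal voltage, 20–30 s trains), and heart rate was read by cardiotachometer. Doses were spaced at 0.48 log intervals, and the dose inhibiting positive chronotropic responses by 50% was calculated.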

Mus musculus [14] = test: Dopaminergic activity in albino mouse assessed as induction of ipsilateral circling behavior at 0.05 to 0.5 mg/kg, sc; format: functional, organism-based; outline: as §5
Rattus norvegicus [15] = test: Dopaminergic activity in Sprague-Dawley rat assessed as stereotyped behavior characterized by sniffing and biting at 0.025 to 0.05 mg/kg, sc; format: functional, organism-based; outline: as §2
Mus musculus [16] = test: Dopaminergic activity in albino mouse assessed as induction of climbing behavior at 0.1 to 0.5 mg/kg, sc after 120 mins; format: functional, organism-based; outline: as §4
[17] = Induction of pecking activity in pigeons assessed as counts for 1 hr relative to apomorphine; format: functional, Columbidae; outline: as §6
Mus musculus [18] = test: Dopaminergic activity in albino mouse assessed as induction of climbing behavior at 0.5 mg/kg, sc up to 30 mins; format: functional; settings: route subcutaneous; outline: as §4
Mus musculus [19] = test: Dopaminergic activity in albino mouse assessed as stereotyped behavior characterized by sniffing and biting at 0.05 to 1 mg/kg, sc; format: functional, organism-based; outline: as §3
Mus musculus [20] = test: Dopaminergic activity in albino mouse assessed as induction of climbing behavior at 0.1 to 0.5 mg/kg, sc; format: functional, organism-based; outline: as §4
Rattus norvegicus [21] = test: Dopaminergic activity in Sprague-Dawley rat assessed as stereotypic behavior administered into caudate-putamen measured up to 25 ug from 5 to 15 mins to persisted up to 5 to 6 hrs; format: functional, organism-based; outline: as §1
Rattus norvegicus [22] = test: Dopaminergic activity in Sprague-Dawley rat assessed as stereotyped behavior characterized by periodic biting associated with sniffing administered into nucleus accumbens; format: functional, organism-based; outline: as §1
Rattus norvegicus [23] = test: Dopaminergic activity in Sprague-Dawley rat assessed as hyperactivity behavior administered into nucleus caudate-putamen measured up to 25 ug from 30 to 45 mins to persisted up to 5 to 6 hrs; format: functional, organism-based; outline: as §1
Rattus norvegicus [24] = test: Dopaminergic activity in Sprague-Dawley rat assessed as locomotor and stereotypic behavior administered into nucleus accumbens measured up to 25 ug from 5 to 15 mins to persisted up to 5 to 6 hrs; format: functional, organism-based; outline: as §1
Rattus norvegicus [25] = test: Dopaminergic activity in Sprague-Dawley rat assessed as stereotyped behavior characterized by continous sniffing up to 25 ug administered into caudate-putamen; format: functional, organism-based; outline: as §1
Mus musculus [26] = test: Dopaminergic activity in albino mouse assessed as induction of ipsilateral circling behavior at 0.05 to 0.5 mg/kg, sc after 120 mins; format: functional, organism-based; outline: as §5
Rattus norvegicus [27] = test: Dopaminergic activity in Sprague-Dawley rat assessed as biting behavior up to 50 ug administered into nucleus accumbens; format: functional, organism-based; outline: as §1
Mus musculus [28] = test: Dopaminergic activity in albino mouse assessed as induction of climbing behavior at 0.5 to 1.5 mg/kg, sc; format: functional, organism-based
Outline: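 Male albino mice (20-25 g, N = 10) received agents sc in water with 0.1% sodium metabisulfite. They were placed in perspex cages lined with wire mesh and counted as climbing when holding the wire with all four paws. Read-outs were climbing index (% time climbing in the 30 min after the first climb) and maximum single-climb time. Range given is threshold to maximal dose.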

Mus musculus [29] = test: Dopaminergic activity in albino mouse assessed as induction of ipsilateral circling behavior at 0.25 to 1 mg/kg, sc; format: functional, organism-based
Outline: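 Mice received a unilateral caudate-putamen electrolesion (1.5 mA, 15 s). After 14 days they were screened with apomorphine HCl 1.0 mg/kg sc, and animals circling ≥7 ipsilateral revolutions/2 min were kept. After 7 days' recovery, agents were given sc and complete one-direction revolutions were counted manually. Lesion sites were verified histologically. Range given is threshold to maximal dose.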

Mus musculus [30] = test: Dopaminergic activity in albino mouse assessed as stereotyped behavior characterized by sniffing and biting at 1.5 to 4 mg/kg, sc; format: functional, organism-based
Rattus norvegicus [31] = test: Dopaminergic activity in Sprague-Dawley rat assessed as stereotyped behavior characterized by sniffing and biting at 0.5 to 2 mg/kg, sc; format: functional, organism-based
Outline: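 Male Sprague-Dawley rats in groups of 10 received agents sc, dissolved in distilled water containing 0.1% sodium metabisulfite, and were scored for stereotyped sniffing and biting. Testing ran 08:00-18:00 h in sound-proofed rooms at 21 ± 2 °C. The reported range runs from the threshold dose to the dose producing the maximum attainable response, in mg/kg sc.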

Rattus norvegicus [32] = test: Dopaminergic activity in Sprague-Dawley rat assessed as stereotyped behavior characterized by sniffing and biting at 1 to 10 mg/kg, sc; format: functional, organism-based; outline: as §2
Mus musculus [33] = test: Dopaminergic activity in albino mouse assessed as stereotyped behavior characterized by sniffing and biting at 1 to 2 mg/kg, sc; format: functional, organism-based; outline: as §3
Mus musculus [34] = test: Dopaminergic activity in albino mouse assessed as induction of ipsilateral circling behavior at 0.5 to 2 mg/kg, sc after 120 mins; format: functional, organism-based; outline: as §5
Mus musculus [35] = test: Dopaminergic activity in albino mouse assessed as induction of climbing behavior at 0.025 to 1 mg/kg, sc; format: functional, organism-based; outline: as §4
Mus musculus [36] = test: Dopaminergic activity in albino mouse assessed as induction of climbing behavior at 0.025 to 1 mg/kg, sc after 120 mins; format: functional, organism-based; outline: as §4
Mus musculus [37] = test: Dopaminergic activity in albino mouse assessed as induction of ipsilateral circling behavior at 0.5 to 2 mg/kg, sc; format: functional, organism-based; outline: as §5

Row | Structure (SMILES) | fold change (FC) (Canis familiaris [1]) | Activity (Rattus norvegicus [2]) | Activity (Rattus norvegicus [3]) | Activity (Rattus norvegicus [4]) | Activity (Rattus norvegicus [5]) | Activity (Mus musculus [6]) | Activity (Rattus norvegicus [7]) | Activity (Rattus norvegicus [8]) | Activity (Mus musculus [9]) | Activity (Mus musculus [10]) | ED50 (Felis catus) | Activity (Rattus norvegicus [21]) | Activity (Rattus norvegicus [23]) | Activity (Rattus norvegicus [25]) | also measured
1 | CCN1CCC[C@@H]2c3ccc(O)c(O)c3CC[C@@H]21 (relative stereo) | 0.053 | Active | inactive | Active | Active | inactive | Active | Active | inactive | inactive | – | – | – | – | –
2 | CN1CCc2cccc3c2[C@H]1Cc1ccc(O)c(O)c1-3 [APOMORPHINE HYDROCHLORIDE] | – | – | – | – | – | – | – | – | – | – | – | – | – | – | ED50 [11]: 0.77 µmol/kg; ED50 (Canis familiaris [12]): 0.14 µmol/kg
3 | CCCN1CCC[C@@H]2c3ccc(O)c(O)c3CC[C@H]21 (relative stereo) | 2.7 | Active | – | – | – | – | – | Active | – | – | 0.0003 µmol/kg | Active | Active | Active | Activity (Mus musculus [13]): Dose-dependent effect; Activity (Mus musculus [14]): Active; Activity (Rattus norvegicus [15]): Active; Activity (Mus musculus [16]): Active; fold change (FC) [17]: 0.32; Activity (Mus musculus [18]): >90%; Activity (Mus musculus [19]): Active; Activity (Mus musculus [20]): Active; Activity (Rattus norvegicus [22]): Active; Activity (Rattus norvegicus [24]): Active; Activity (Mus musculus [26]): Active
4 | NCCc1ccc(O)c(O)c1 | – | Active | – | Active | – | – | – | – | – | – | – | Active | Active | – | Activity (Rattus norvegicus [27]): inactive
5 | CN1CCc2cccc3c2[C@H]1Cc1ccc(O)c(O)c1-3 | – | – | – | – | – | – | – | – | – | – | – | – | – | – | Activity (Mus musculus [28]): Active; Activity (Mus musculus [29]): Active; Activity (Mus musculus [30]): Active; Activity (Rattus norvegicus [31]): Active
6 | Oc1ccc2c(c1O)CC[C@@H]1NCCC[C@H]21 (relative stereo) | 0.024 | inactive | inactive | inactive | Active | inactive | Active | inactive | inactive | inactive | 0.027 µmol/kg | – | – | inactive | –
7 | Oc1ccc2c(c1O)CC[C@H]1NCCC[C@H]21 (relative stereo) | 4.5 | inactive | – | inactive | Active | inactive | Active | Active | inactive | inactive | 0.0007 µmol/kg | – | – | Active | Activity (Rattus norvegicus [32]): Active
8 | CCCN1CCC[C@@H]2c3ccc(O)c(O)c3CC[C@@H]21 (relative stereo) | – | inactive | inactive | inactive | Active | inactive | Active | inactive | inactive | inactive | – | – | – | inactive | –
9 | CN1CCc2cccc3c2[C@H]1Cc1ccc(O)c(O)c1-3 [APOMORPHINE] | – | – | – | – | – | – | – | – | – | – | 0.019 µmol/kg | – | – | – | –
10 | CCN1CCC[C@@H]2c3ccc(O)c(O)c3CC[C@H]21 (relative stereo) | 4.9 | inactive | – | – | – | – | – | Active | – | – | 0.0005 µmol/kg | Active | Active | Active | Activity (Mus musculus [33]): Active; Activity (Mus musculus [34]): Active; Activity (Mus musculus [13]): Dose-dependent effect; Activity (Mus musculus [35]): Active; Activity (Rattus norvegicus [15]): Active; fold change (FC) [17]: 0.39; Activity (Mus musculus [36]): Active; Activity (Rattus norvegicus [27]): Active; Activity (Mus musculus [37]): Active
